Assay outcomes from PubChem.
KDM4C inh = inhibitors of human demethylase GASC-1 KDM4C. Q9H3R0. GST-KDM4C 2-372, H3K9me3 peptide, LANCE TR-FRET. inhibition, % at 12.5 µM. hit rate 0.15% among 96,000. AID 720574;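 active = mean replicate inhibition above about 25%, with at least 55% of replicates also reaching it, limit read from the data, passing the limit was not always enough; inconclusive = only one of those two conditions met; inactive = neither condition met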
Target sequence (Q9H3R0 2-372 limits assumed): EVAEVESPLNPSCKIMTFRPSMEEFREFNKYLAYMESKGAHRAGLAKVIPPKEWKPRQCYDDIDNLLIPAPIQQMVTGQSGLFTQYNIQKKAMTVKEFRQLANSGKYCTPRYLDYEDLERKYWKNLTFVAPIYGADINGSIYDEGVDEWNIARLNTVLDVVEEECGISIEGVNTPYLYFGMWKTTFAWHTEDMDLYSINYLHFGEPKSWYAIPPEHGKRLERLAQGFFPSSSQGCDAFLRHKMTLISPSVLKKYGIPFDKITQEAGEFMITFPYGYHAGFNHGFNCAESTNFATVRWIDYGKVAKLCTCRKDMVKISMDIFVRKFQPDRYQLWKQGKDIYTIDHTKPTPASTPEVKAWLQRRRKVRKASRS
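Compound: one test concentration per compound; Material: GST-GASC-1 enzyme fragment 2-372; Amount: GASC-1 enzyme at 10 nM final in reaction; Also added: H3K9me3 peptide substrate, Fe(II), 2-oxoglutarate; Technique: LANCE TR-FRET; Times: 30 min demethylation and 1 h detection at room temperature.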
T cruzi growth-1 = T. cruzi proliferation inhibition. hit rate 5.9% among 77,000. inhibition, % at 8.34 µM. AID 624255. T. cruzi beta-gal in NIH3T3, GalScreen luminescence, 90 h;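 active = mean inhibition above about 93%, with at least 55% of replicates each passing it, limit read from the data, passing the limit was not always enough; inconclusive = only one of those two conditions holds; inactive = neither condition holds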
Pf Dd2 inh = inhibitors of Plasmodium falciparum Dd2 growth; P. falciparum Dd2 growth, SYBR Green, 72 h; active compounds read low; activity change, % at 10 µM; hit rate 2.3% among 94,000; AID 1159554; in the data active = activity change below about -80%; inconclusive = no clear call, values can overlap the other calls
IDH1 R132H inh = inhibitors of human IDH1 R132H; O75874; inhibition, % at 10 µM; hit rate 0.18% among 70,000; IDH1 R132H reductase, diaphorase/resazurin fluorescence, 60 min; in the data active = inhibition above about 34%; inconclusive = no clear call, values can overlap the other calls; inactive = below about 11%;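 also: 0% = DMSO and 100% = no enzyme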
T cruzi growth-2 = Trypanosoma cruzi proliferation inhibition | shares compounds with T cruzi growth-1 | hit rate 72% among 5,600 | inhibition, % at 8.35 µM | T. cruzi beta-gal in NIH3T3, GalScreen luminescence, 90 h;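 active = mean replicate inhibition above about 95% and at least 55% of replicates individually reaching it, limit read from the data; inconclusive = only one of the two criteria is met; inactive = neither criterion is met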
T cruzi growth-3 = blocks T. cruzi growth in NIH3T3 host cells; shares compounds with T cruzi growth-1; hit rate 21% among 5,600; inhibition, % at 2.09 µM; AID 651740; T. cruzi beta-gal in NIH3T3, GalScreen luminescence, 90 h;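 active = mean inhibition above about 95%, with at least 55% of replicates also reaching it, limit read from the data; inconclusive = meets just one of the two conditions; inactive = meets neither condition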;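 also: plate controls were neutral control median for no effect and positive control median for full effect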
NIH3T3 tox = NIH/3T3 (mouse) viability loss; NIH/3T3 viability, CellTiter-Glo ATP luminescence, 90 h; hit rate 14% among 5,600; shares compounds with T cruzi growth-1; cytotoxicity (signal decrease), % at 8.35 µM;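 active = mean signal decrease across replicates above about 35% based on untreated-well scatter, with enough replicates individually passing, limit read from the data; inconclusive = no rule stated though some were filed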;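 also: 0% = median of neutral control wells and 100% = median of positive control wells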
3T3 cytotox 2 = cytotoxicity in mouse NIH/3T3 fibroblasts | shares compounds with T cruzi growth-1 | AID 651744 | hit rate 56% among 5,600 | inhibition, % at 24.9 µM | NIH/3T3 viability, CellTiter-Glo ATP luminescence, 90 h;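 active = mean loss of cell viability signal at or above a set limit, and enough replicates individually reaching it; inconclusive = meets only the mean limit or only the replicate share; inactive = meets neither condition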;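 also: 0% = median of neutral control wells and 100% = median of positive control wells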
Starred values were filed as active, the others as inactive; ? = inconclusive; / = no result given; ! = not confirmed by another sample. The list is not random: actives were taken first. Their share in the collection is about 5.9%.

SMILES	KDM4C inh	T cruzi growth-1	Pf Dd2 inh	IDH1 R132H inh	T cruzi growth-2	T cruzi growth-3	NIH3T3 tox	3T3 cytotox 2
C[C@@H]1CN([C@H](C)CO)C(=O)Cc2cc(N(C)C)ccc2O[C@H]1CN(C)Cc1ccc(C(=O)O)cc1	2	22	43	3	/	/	/	/
O=C(CC1CC1)N1CC[C@@H]2[C@H]1c1cc(-c3ccc(F)cc3)ccc1N[C@@H]2CO	0	103*	6	/	102*	101*	-8	82*
O=C(CSc1nnnn1-c1ccccc1)Nc1ccc(Br)cc1Cl	/	/	/	0	/	/	/	/
C[C@@H]1CN([C@@H](C)CO)S(=O)(=O)c2ccc(C#CC3CC3)cc2O[C@H]1CN(C)Cc1ccccc1F	15	101*	-38	0	95*	109*	60*	106*
CCCN(C)C[C@@H]1Oc2cc(C#Cc3ccccc3F)ccc2S(=O)(=O)N([C@@H](C)CO)C[C@H]1C	1	?	-48	0	107*	79	11	105*
O=C(c1ccc2nsnc2c1)N(Cc1ccccn1)Cc1ccccn1	/	/	/	0	/	/	/	/
C[C@H]1CCCCO[C@@H](CN(C)S(=O)(=O)c2ccc(F)cc2)[C@@H](C)CN([C@@H](C)CO)C(=O)c2cc(N(C)C)ccc2O1	1	81	-1	/	/	/	/	/
COc1ccc(-c2ccc([C@@H]3[C@@H](CO)N4CCCCN(C(=O)c5ccc6c(c5)OCO6)C[C@H]34)cc2)cc1	-1	98*	-23	/	79	33	21	98*
C[C@@H]1CCCCO[C@@H](CN(C)Cc2ccccc2)[C@H](C)CN([C@H](C)CO)C(=O)c2cc(NC(=O)Cc3ccccc3)ccc2O1	0	/	-66	1	/	/	/	/
CCCC#Cc1ccc2c(c1)O[C@@H](CN(C)S(=O)(=O)c1cccc(F)c1)[C@H](C)CN([C@H](C)CO)S2(=O)=O	-2	123*	-22	0	106*	84	51*	96*
COc1cccc(C#Cc2ccc3c(c2)O[C@@H](CN(C)S(=O)(=O)c2ccccc2F)[C@H](C)CN([C@H](C)CO)S3(=O)=O)c1	6	121*	-72	-1	107*	95	-1	45*
OC[C@@H]1Nc2ccc(-c3cccc(F)c3)cc2[C@H]2[C@@H]1CCN2Cc1ccc(F)cc1	-2	103*	-68	/	108*	115*	26	103*
CCN(CC(=O)Nc1cccc2ccccc12)S(=O)(=O)c1ccc2ccccc2c1	/	/	/	0	/	/	/	/
C[C@H](CO)N1C[C@H](C)[C@H](CN(C)C(=O)Cc2ccncc2)Oc2cc(C#Cc3ccccc3F)ccc2S1(=O)=O	-4	/	-68	-1	/	/	/	/
CCC(=O)N1CCC2(CC1)CN(Cc1cccc(Cl)c1)[C@@H](CO)c1[nH]c3cc(OC)ccc3c12	3	/	-77	/	/	/	/	/
CC(C)CC#Cc1ccc2c(c1)O[C@H](CN(C)C(=O)C1CC1)[C@H](C)CN([C@H](C)CO)S2(=O)=O	1	81	-38	/	/	/	/	/
C[C@@H]1CN([C@@H](C)CO)S(=O)(=O)c2ccc(-c3ccccc3F)cc2O[C@H]1CN(C)C	2	114*	-18	-1	54	17	23	77*
C[C@H]1CN([C@@H](C)CO)C(=O)Cc2cc(N(C)C)ccc2O[C@@H]1CN(C)Cc1ccc(C(=O)Nc2ccccc2N)cc1	2	74	-51	/	/	/	/	/
N#C[C@@H]1[C@H](c2ccc(-c3ccccc3)cc2)[C@@H](CO)N1C(=O)Cc1ccccc1	-2	101*	-19	/	108*	51	21	53*
O=C(CCN1C(=O)C2C3C=CC(C3)C2C1=O)Oc1cccc2cccnc12 (stereo not given)	/	/	/	0	/	/	/	/
C[C@@H]1CCCCO[C@@H](CN(C)S(=O)(=O)c2cccs2)[C@H](C)CN([C@H](C)CO)C(=O)c2cc(NC(=O)Nc3ccc(F)cc3)ccc2O1	-4	?	-78	/	108*	42	-15	8
Cc1ccc(S(=O)(=O)N(C)C[C@@H]2Oc3cc(C#Cc4ccccc4)ccc3S(=O)(=O)N([C@H](C)CO)C[C@@H]2C)cc1	-1	/	-43	3	/	/	/	/
COC(=O)c1c(NC(=O)COc2ccc(Cl)c(C)c2)sc2c1CCC2	/	/	/	0	/	/	/	/
COc1ccc(S(=O)(=O)N(C)CC(=O)Nc2ccc(Br)cc2F)cc1	/	/	/	0	/	/	/	/
CC=Cc1ccc2n(c1=O)C[C@H]1[C@H](CO)[C@@H](C(=O)Nc3ccc(-c4ccccc4)cc3)N(CCC)[C@@H]21 (mixture of isomers)	-1	112*	-29	/	92	85	24	104*
SMILES	KDM4C inh	T cruzi growth-1	Pf Dd2 inh	IDH1 R132H inh	T cruzi growth-2	T cruzi growth-3	NIH3T3 tox	3T3 cytotox 2
COCC(=O)N1[C@H](CO)[C@@H](c2ccc(C3=CCCCC3)cc2)[C@@H]1C#N	-4	?	20	/	108*	2	7	7
COC(=O)c1cc(OC)c(OC)cc1NC(=O)C1c2ccccc2Oc2ccccc21	/	/	/	1	/	/	/	/
COc1c(O)cc2c(=O)oc3c(OC)c(O[C@@H]4OC[C@@H](O)[C@H](O)[C@H]4O)cc4c(=O)oc1c2c34	/	/	/	0	/	/	/	/
COC(=O)c1c(NC(=S)Nc2c(C)nn(Cc3c(F)c(F)c(F)c(F)c3F)c2C)sc(C)c1-c1ccccc1	/	/	/	0	/	/	/	/
C[C@@H]1CN([C@H](C)CO)C(=O)c2cc(NC(=O)C3CCCCC3)ccc2O[C@@H](C)CCCCO[C@H]1CN(C)S(=O)(=O)c1ccc(Cl)cc1	1	102*	-83*	/	106*	62	17	70*
COc1ccc([N+](=O)[O-])cc1NC(=O)CN(c1cc(C)ccc1C)S(C)(=O)=O	/	/	/	1	/	/	/	/
C[C@H]1CN([C@@H](C)CO)S(=O)(=O)c2ccc(C#Cc3cccnc3)cc2O[C@H]1CN(C)C(=O)Nc1ccc2c(c1)OCO2	-1	102*	?	/	64	43	8	11
Cc1cc(OCC(=O)Nc2ccccc2-c2nc3ccccc3s2)ccc1Cl	/	/	/	0	/	/	/	/
COc1ccccc1CN(C)C[C@@H]1OCc2ccccc2-c2c(n(C)c3ccccc23)C(=O)N([C@H](C)CO)C[C@@H]1C	2	/	-1	/	/	/	/	/
O=C(CSc1nc2[nH]ncc2c(=O)n1-c1ccccc1)Nc1nsc(-c2ccccc2)n1	/	/	/	0	/	/	/	/
Cc1cc(NC(=O)c2cc3nc(-c4cccs4)cc(C(F)(F)Cl)n3n2)n(-c2ccccc2)n1	/	/	/	0	/	/	/	/
C[C@@H]1CCCCO[C@@H](CN(C)S(=O)(=O)c2ccc(Cl)cc2)[C@H](C)CN([C@@H](C)CO)C(=O)c2cc(NS(=O)(=O)c3ccc(Cl)cc3)ccc2O1	-1	61	1	/	/	/	/	/
C[C@@H]1CN([C@H](C)CO)C(=O)c2cc(NC(=O)CCC(F)(F)F)ccc2O[C@H]1CN(C)CC1CCCCC1	0	101*	11	3	-27	-36	-21	-5
